Results reported in ChEMBL document CHEMBL4145615, “Indolyl Azaspiroketal Mannich Bases Are Potent Antimycobacterial Agents with Selective Membrane Permeabilizing Effects and in Vivo Activity” (J Med Chem, 2018).
Values after ≈ are worked out from the molar mass of the structure shown. Active and inactive are the calls of the source. The rule behind the calls is not given here.

Legend:
[1] = test system: Mycobacterium tuberculosis variant bovis BCG; test: Antimycobacterial activity against Mycobacterium bovis BCG ATCC 35734 after 5 days by broth dilution method; type: functional; conditions: ATCC 35734, 120 h
[2] = test system: Mycobacterium tuberculosis variant bovis BCG; test: Bactericidal activity against Mycobacterium bovis BCG ATCC 35734 assessed as 1000 fold reduction in CFU after 5 days; type: functional; conditions: ATCC 35734, 120 h, read-out: MBC99.9
Method in brief: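 BCG ran 5 days at 37°C, 110 rpm; H37Rv ran 7 days at 37°C, 80 rpm. CFU counted on 7H10 agar. MBC99.9 is the 1000-fold CFU reduction versus inoculum at time zero. Average of 2 or more determinations.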

[3] = test system: Mycobacterium tuberculosis variant bovis BCG; test: Antimycobacterial activity against Mycobacterium bovis BCG ATCC 35734 after 5 days in absence of glycerol by broth dilution method; type: functional; conditions: ATCC 35734, 120 h
[4] = test system: Mycobacterium tuberculosis variant bovis BCG; test: Antimycobacterial activity against Mycobacterium bovis BCG ATCC 35734 after 5 days in presence of 10% FBS by broth dilution method; type: functional; conditions: ATCC 35734, 120 h
[5] = test system: Cell membrane; test: Disruption of cell membrane potential in Mycobacterium bovis BCG ATCC 35734 at 100 uM after 20 mins to 5 days by DiOC2 dye-based fluorescence assay; conditions: Mycobacterium tuberculosis variant bovis BCG
Method in brief: (§1)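 Controls were rifampicin 0.08 μM (negative) and CCCP 100 μM (positive). Membrane potential tracked by DiOC2 red/green fluorescence ratio over minutes–hours and days 1–5, versus drug-free cultures. 2–3 independent biological replicates.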

[6] = test system: Mycobacterium tuberculosis variant bovis BCG; test: Bactericidal activity against Mycobacterium bovis BCG ATCC 35734 at 4 times MIC90 measured up to 48 hrs by time kill assay relative to control; type: functional
Method in brief: (§2)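 Samples taken at 6, 12, 24 and 48 h, diluted and plated on 7H10 agar for CFU. Three independent biological replicates.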

[7] = test system: Cell membrane; test: Disruption of cell membrane potential in Mycobacterium bovis BCG ATCC 35734 at 4 times MIC90 after 4 hrs by DiOC2 dye-based fluorescence assay; conditions: Mycobacterium tuberculosis variant bovis BCG; method in brief: as §1
[8] = test system: Cell membrane; test: Disruption of cell membrane potential in Mycobacterium bovis BCG ATCC 35734 at 4 times MIC90 after 3 days by DiOC2 dye-based fluorescence assay; conditions: Mycobacterium tuberculosis variant bovis BCG; method in brief: as §1
[9] = test system: Cell membrane; test: Induction of cell membrane permeabilization in Mycobacterium bovis BCG ATCC 35734 at 4 times MIC90 after 12 hrs by SYTO9/propidium iodide staining-based fluorescence assay; conditions: Mycobacterium tuberculosis variant bovis BCG
Method in brief: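 At each time point cells were washed into 0.9% NaCl at OD600 = 0.5 and stained with SYTO 9 and PI for 15 min at 37°C in the dark. Green (488/530 nm) and red (488/630 nm) fluorescence read. G/R ratio scaled between drug-free (0%) and 5% SDS (100%). Three biological replicates.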

[10] = test system: Cell membrane; test: Disruption of cell membrane potential in Mycobacterium bovis BCG ATCC 35734 at 0.08 uM after 20 mins to 5 days by DiOC2 dye-based fluorescence assay; conditions: Mycobacterium tuberculosis variant bovis BCG; method in brief: as §1
[11] = test system: Mycobacterium tuberculosis variant bovis BCG; test: Bactericidal activity against Mycobacterium bovis BCG ATCC 35734 at 4 times MIC90 measured at 48 hrs by time kill assay relative to control; type: functional, organism-based; method in brief: as §2

SMILES	MIC50 [1]	MIC90 [1]	MBC [2]	MIC50 [3]	MIC50 [4]	also measured
CCCCCCCCn1cc(CN2CCC3(CC2)OCCS3)c2ccc(OC)cc21	0.6 µM (≈ 0.258 µg/mL)	0.8 µM (≈ 0.345 µg/mL)	0.8 to 1.6 µM (≈ 0.345 to 0.689 µg/mL)	0.37 µM (≈ 0.159 µg/mL)	0.32 µM	
N#CC(C#N)=NNc1cccc(Cl)c1						Activity [5]: Active
CCCCCCCCn1cc(CN2CCC3(CC2)SCCS3)c2ccc(OC)cc21	0.5 µM (≈ 0.223 µg/mL)	0.8 µM (≈ 0.357 µg/mL)	0.8 to 1.6 µM (≈ 0.357 to 0.715 µg/mL)	0.27 µM (≈ 0.121 µg/mL)	0.28 µM	
NNC(=O)c1ccncc1 [ISONIAZID]						fold change (FC) [6]: >100
CCCCCCCCn1cc(CN2CCC3(CC2)OCCCO3)c2ccc(OC)cc21	0.3 µM (≈ 0.129 µg/mL)	0.8 µM (≈ 0.343 µg/mL)	0.8 to 1.6 µM (≈ 0.343 to 0.686 µg/mL)	0.35 µM (≈ 0.15 µg/mL)	0.33 µM	fold change (FC) [6]: >100
CCCCCCCCn1cc(CN2CCCCCC2)c2c(F)cccc21						Activity [7]: inactive; Activity [8]: Active
CCCCCCCCn1cc(CN2CCC3(CC2)OCCCS3)c2ccc(OC)cc21	0.4 µM (≈ 0.178 µg/mL)	0.8 µM (≈ 0.356 µg/mL)	0.4 to 1.6 µM (≈ 0.178 to 0.711 µg/mL)	0.41 µM (≈ 0.182 µg/mL)	0.6 µM	Activity [9]: Active; fold change (FC) [6]: >100
CO[C@H]1/C=C/O[C@@]2(C)Oc3c(C)c(O)c4c(O)c(c(/C=N/N5CCN(C)CC5)c(O)c4c3C2=O)NC(=O)/C(C)=C\C=C\[C@H](C)[C@H](O)[C@@H](C)[C@@H](O)[C@@H](C)[C@H](OC(C)=O)[C@@H]1C						Activity [10]: inactive
CCCCCCCCn1cc(CN2CCC3(CC2)OCCO3)c2ccc(OC)cc21	2 µM (≈ 0.829 µg/mL)	4 µM (≈ 1.66 µg/mL)	3 to 6 µM (≈ 1.24 to 2.49 µg/mL)	1.6 µM (≈ 0.663 µg/mL)	1.1 µM	Activity [11]: inactive
CCCCCCCCn1cc(CN2CCC3(CC2)SCCCS3)c2ccc(OC)cc21	0.4 µM (≈ 0.184 µg/mL)	0.8 µM (≈ 0.369 µg/mL)	0.8 to 1.6 µM (≈ 0.369 to 0.737 µg/mL)	0.43 µM (≈ 0.198 µg/mL)	0.48 µM	
COc1ccc(CCCn2cc(CN3CCC4(CC3)OCCO4)c3ccc(OC)cc32)cc1	7.4 µM (≈ 3.33 µg/mL)	17 µM (≈ 7.66 µg/mL)				
CCCCCCCCn1ccc2cc(OCCCN3CCCCC3)ccc21	13 µM (≈ 4.82 µg/mL)	40 µM (≈ 14.8 µg/mL)				
CCCCCCCCn1cc(CN2CC(c3ccccc3)C2)c2ccc(OC)cc21	2 µM (≈ 0.809 µg/mL)	4 µM (≈ 1.62 µg/mL)				
CCCCCCCCn1cc(CN2CCC3(CC2)OCCCO3)c2ccc(OCCC)cc21	0.7 µM (≈ 0.32 µg/mL)	1.2 µM (≈ 0.548 µg/mL)				
CCCCCCCCn1cc(CN2CCCC(=O)CC2)c2ccc(OC)cc21	17 µM (≈ 6.54 µg/mL)	42 µM (≈ 16.2 µg/mL)				
CCCCCCCCn1ccc2cccc(OCCCN3CCCCCC3)c21	5 µM (≈ 1.92 µg/mL)	11 µM (≈ 4.23 µg/mL)				
CCCCCCCCn1cc(CN2CCC3(CC2)OCCO3)c2ccc([N+](=O)[O-])cc21	0.8 µM (≈ 0.344 µg/mL)	1.6 µM (≈ 0.687 µg/mL)				
